# Measured values reported in ChEMBL document CHEMBL4406880, “Design, synthesis, and bioactivity of dihydropyrimidine derivatives as kinesin spindle protein inhibitors” (Bioorg Med Chem, 2019).
# Assays:
# Format in all cases: functional
# COLO 205 [1] = assay: Growth inhibition of human COLO205 cells assessed as cell viability at 0.1 uM incubated for 48 hrs by sulforhodamine B assay; details: COLO 205, 48 h, read-out: Activity
# CAKI-1 = assay: Growth inhibition of human Caki1 cells assessed as cell viability at 1 uM incubated for 48 hrs by sulforhodamine B assay; details: CAKI-1, 48 h, read-out: Activity
# Hs-578T [2] = assay: Growth inhibition of human Hs 578T cells assessed as cell viability at 0.001 uM incubated for 48 hrs by sulforhodamine B assay relative to control; details: read-out: Activity
# SF-268 = assay: Growth inhibition of human SF268 cells assessed as cell viability at 100 uM incubated for 48 hrs by sulforhodamine B assay; details: SF-268, 48 h, read-out: Activity
# MDA-MB-435 = assay: Growth inhibition of human MDA-MB-435 cells assessed as cell viability at 100 uM incubated for 48 hrs by sulforhodamine B assay; details: MDA-MB-435, 48 h, read-out: Activity
# DU-145 = assay: Growth inhibition of human DU145 cells incubated for 48 hrs by sulforhodamine B assay; details: DU-145, 48 h
# Method in brief: (§1)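 NCI-60 five-dose mode: five tenfold dilutions (0.01, 0.1, 1, 10, 100 µM) are applied for 48 h to cells in RPMI 1640 with 5% FBS at 37 °C. Endpoint is TCA fixation with sulforhodamine B read at 515 nm. % growth comes from the 0 h and control absorbances. GI50 is the concentration giving a 50% reduction in net cell growth.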
# K562 = assay: Growth inhibition of human K562 cells incubated for 48 hrs by sulforhodamine B assay; details: K562, 48 h
# Method in brief: (§2)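 NCI-60 five-dose SRB assay in RPMI 1640 with 5% FBS, 37 °C, 5% CO2. Compound given at five tenfold dilutions, 0.01–100 µM, for 48 h. Adherent cells fixed with TCA, suspension cells with 16% final TCA. Bound SRB read at 515 nm and growth calculated against time-zero and untreated controls. GI50 taken from dose–response curves as the concentration giving a 50% decrease in net cell growth.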
# BT-549 = assay: Growth inhibition of human BT549 cells incubated for 48 hrs by sulforhodamine B assay; details: BT-549, 48 h; method in brief: as §1
# HCC 2998 = assay: Growth inhibition of human HCC2998 cells assessed as cell viability at 1 uM incubated for 48 hrs by sulforhodamine B assay; details: HCC 2998, 48 h, read-out: Activity
# OVCAR-3 = assay: Growth inhibition of human OVCAR3 cells incubated for 48 hrs by sulforhodamine B assay; details: OVCAR-3, 48 h; method in brief: as §2
# OVCAR-8 [3] = assay: Growth inhibition of human OVCAR8 cells assessed as cell viability at 0.001 uM incubated for 48 hrs by sulforhodamine B assay relative to control; details: OVCAR-8, 48 h, read-out: Activity
# OVCAR-8 [4] = assay: Growth inhibition of human OVCAR8 cells assessed as cell viability at 1 uM incubated for 48 hrs by sulforhodamine B assay; details: OVCAR-8, 48 h, read-out: Activity
# SK-MEL-2 = assay: Growth inhibition of human SK-MEL-2 cells incubated for 48 hrs by sulforhodamine B assay; details: SK-MEL-2, 48 h
# Method in brief: (§3)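 NCI-60 five-dose SRB assay. Cells were exposed for 48 h to tenfold dilutions of 0.01, 0.1, 1, 10 and 100 µM, in RPMI 1640 with 5% FBS. Plates fixed with TCA at the time of drug addition served as the time-zero reference. GI50 is the concentration giving a 50% reduction in net growth. TGI is total growth inhibition. LC50 is a net 50% loss of the initial cells.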
# SF-295 = assay: Growth inhibition of human SF295 cells incubated for 48 hrs by sulforhodamine B assay; details: SF-295, 48 h; method in brief: as §3
# COLO 205 [5] = assay: Growth inhibition of human COLO205 cells assessed as cell viability at 1 uM incubated for 48 hrs by sulforhodamine B assay; details: COLO 205, 48 h, read-out: Activity
# SK-MEL-5 = assay: Growth inhibition of human SK-MEL-5 cells assessed as cell viability at 100 uM incubated for 48 hrs by sulforhodamine B assay; details: SK-MEL-5, 48 h, read-out: Activity
# UACC-257 = assay: Growth inhibition of human UACC257 cells assessed as cell viability at 0.001 uM incubated for 48 hrs by sulforhodamine B assay relative to control; details: UACC-257, 48 h, read-out: Activity
# IGROV-1 = assay: Growth inhibition of human IGROV1 cells incubated for 48 hrs by sulforhodamine B assay; details: IGROV-1, 48 h; method in brief: as §2
# HCT-15 = assay: Growth inhibition of human HCT15 cells assessed as cell viability at 0.1 uM incubated for 48 hrs by sulforhodamine B assay; details: HCT-15, 48 h, read-out: Activity
# PC-3 = assay: Growth inhibition of human PC3 cells assessed as cell viability at 0.1 uM incubated for 48 hrs by sulforhodamine B assay; details: PC-3, 48 h, read-out: Activity
# Hs-578T [6] = assay: Growth inhibition of human Hs 578T cells assessed as cell viability at 1 uM incubated for 48 hrs by sulforhodamine B assay; details: read-out: Activity
# NCI-H322M = assay: Growth inhibition of human NCI-H322M cells assessed as cell viability at 0.001 uM incubated for 48 hrs by sulforhodamine B assay relative to control; details: read-out: Activity
# [7] = read-out: LC50 (the source's name)
# [8] = read-out: pLC50 (the source's name) (converted)
smiles,measurement,setting,value
CC1=C(C(=O)OCc2ccccc2)C(c2ccc3c(c2)OCO3)n2c(nc3ccccc32)N1 (racemic),viability at 0.1 µM,COLO 205 [1],101%
same,viability at 1 µM,CAKI-1,20%
same,viability at 0.001 µM,Hs-578T [2],87%
same,viability at 100 µM,SF-268,9%
same,viability at 100 µM,MDA-MB-435,-7%
same,GI50,DU-145; read-out: GI50,0.59 µM
same,CC50,DU-145; [7],> 100 µM
same,TGI,DU-145; read-out: TGI,> 100 µM
same,GI50,DU-145; read-out: pGI50 (converted),0.589 µM
same,CC50,DU-145; [8],> 100 µM
same,TGI,DU-145; read-out: pTGI,> 100 µM
same,GI50,K562; read-out: GI50,0.34 µM
same,CC50,K562; [7],> 100 µM
same,TGI,K562; read-out: TGI,> 100 µM
same,GI50,K562; read-out: pGI50 (converted),0.347 µM
same,CC50,K562; [8],> 100 µM
same,TGI,K562; read-out: pTGI,> 100 µM
same,GI50,BT-549; read-out: GI50,0.92 µM
same,CC50,BT-549; [7],> 100 µM
same,TGI,BT-549; read-out: TGI,> 100 µM
same,GI50,BT-549; read-out: pGI50 (converted),0.912 µM
same,CC50,BT-549; [8],> 100 µM
same,TGI,BT-549; read-out: pTGI,> 100 µM
same,viability at 1 µM,HCC 2998,59%
same,GI50,OVCAR-3; read-out: GI50,0.26 µM
same,CC50,OVCAR-3; [7],> 100 µM
same,TGI,OVCAR-3; read-out: TGI,1.09 µM
same,GI50,OVCAR-3; read-out: pGI50 (converted),0.257 µM
same,CC50,OVCAR-3; [8],> 100 µM
same,TGI,OVCAR-3; read-out: pTGI (converted),1.1 µM
same,viability at 0.001 µM,OVCAR-8 [3],95%
same,viability at 1 µM,OVCAR-8 [4],38%
same,GI50,SK-MEL-2; read-out: GI50,1.29 µM
same,LC50,SK-MEL-2; read-out: LC50,> 100 µM
same,TGI,SK-MEL-2; read-out: TGI,> 100 µM
same,GI50,SK-MEL-2; read-out: pGI50 (converted),1.29 µM
same,LC50,SK-MEL-2; read-out: pLC50 (converted),> 100 µM
same,TGI,SK-MEL-2; read-out: pTGI,> 100 µM
same,GI50,SF-295; read-out: GI50,0.33 µM
same,LC50 (concentration causing 50% net loss of initial cells),SF-295; read-out: LC50,> 100 µM
same,TGI,SF-295; read-out: TGI,> 100 µM
same,GI50,SF-295; read-out: pGI50 (converted),0.331 µM
same,LC50 (concentration causing 50% net loss of initial cells),SF-295; read-out: pLC50 (converted),> 100 µM
same,TGI,SF-295; read-out: pTGI,> 100 µM
same,viability at 1 µM,COLO 205 [5],28%
same,viability at 100 µM,SK-MEL-5,35%
same,viability at 0.001 µM,UACC-257,88%
same,GI50,IGROV-1; read-out: GI50,0.62 µM
same,CC50,IGROV-1; [7],> 100 µM
same,TGI,IGROV-1; read-out: TGI,> 100 µM
same,GI50,IGROV-1; read-out: pGI50 (converted),0.617 µM
same,CC50,IGROV-1; [8],> 100 µM
same,TGI,IGROV-1; read-out: pTGI,> 100 µM
same,viability at 0.1 µM,HCT-15,84%
same,viability at 0.1 µM,PC-3,91%
same,viability at 1 µM,Hs-578T [6],5%
same,viability at 0.001 µM,NCI-H322M,96%
